Measurements: ChEMBL document CHEMBL1240328, “Selective compounds define Hsp90 as a major inhibitor of apoptosis in small-cell lung cancer” (Nat Chem Biol, 2007)
The source made the active and inactive calls. The rule behind the calls is not given here.

Key:
[1] = molecular target: Heat shock protein HSP 90-beta (Homo sapiens) (UniProt P08238); assay: Inhibition of HSP90-mediated antiapoptotic activity in human SKBR3 cells assessed as induction of caspase-9 cleavage at 20 uM after 24 hrs by Western blot analysis; assay type: cell-based; details: SK-BR-3
Procedure, shortened: (§1)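 SKBr3 cells at 60–70% confluence were exposed to drug or DMSO vehicle. Lysis was in 50 mM Tris pH 7.4, 150 mM NaCl, 1% NP-40, with protein measured by BCA. Lysates of 20–100 µg were run on SDS-PAGE, blotted to nitrocellulose, probed with primary antibodies and detected with a peroxidase-conjugated secondary (1:5,000). Loading was checked with β-actin or PI(3)K p85.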

[2] = molecular target: Heat shock protein HSP 90-beta (Homo sapiens) (UniProt P08238); assay: Inhibition of HSP90-mediated antiapoptotic activity in human SKBR3 cells assessed as induction of PARP cleavage at 50 uM after 24 hrs by Western blot analysis; assay type: cell-based; details: SK-BR-3; procedure, shortened: as §1
[3] = molecular target: Heat shock protein HSP 90-beta (Homo sapiens) (UniProt P08238); assay: Inhibition of HSP90-mediated antiapoptotic activity in human NCI-H526 cells assessed as reduction in BAD phosphorylation at 50 uM after 24 hrs by Western blot analysis; assay type: cell-based
[4] = molecular target: Heat shock protein HSP 90-beta (Homo sapiens) (UniProt P08238); assay: Inhibition of HSP90-mediated antiapoptotic activity in human NCI-H69 cells assessed as increase in apoptotic cell population at 0.2 to 1 uM after 72 hrs by FACS analysis relative to control; assay type: cell-based
[5] = molecular target: Heat shock protein HSP 90-beta (Homo sapiens) (UniProt P08238); assay: Inhibition of HSP90-mediated antiapoptotic activity in human MCF7 cells assessed as induction of cell growth arrest at 50 uM after 24 hrs by propidium iodide staining-based flow cytometry
[6] = molecular target: Heat shock protein HSP 90-beta (Homo sapiens) (UniProt P08238); assay: Inhibition of HSP90-mediated antiapoptotic activity in human NCI-N417 cells assessed as mitochondrial membrane depolarization at 5 uM after 96 hrs by JC-1 staining-based flow cytometry; assay type: cell-based; details: NCI-H417
Procedure, shortened: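 Mitochondrial membrane potential was measured by JC-1 staining and flow cytometry. Depolarization was scored as a shift to cells emitting only green fluorescence. The mitochondrial uncoupler CCCP served as positive control.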

[7] = molecular target: Heat shock protein HSP 90-beta (Homo sapiens) (UniProt P08238); assay: Inhibition of HSP90-mediated antiapoptotic activity in human SKBR3 cells assessed as induction of cell growth arrest at 50 uM after 24 hrs by propidium iodide staining-based flow cytometry; details: SK-BR-3
[8] = molecular target: Heat shock protein HSP 90-beta (Homo sapiens) (UniProt P08238); assay: Inhibition of HSP90-mediated antiapoptotic activity in human NCI-H526 cells assessed as subG1 accumulation at 5 uM after 72 hrs by propidium iodide staining-based flow cytometry; assay type: cell-based
Procedure, shortened: (§2)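 SCLC cells treated for 72 h with graded doses. Mitochondrial membrane potential read by flow cytometry after JC-1 staining, with green-only emission indicating depolarization. Sub-G1 DNA content read after propidium iodide staining. CCCP used as positive control. n = 3 repeat experiments.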

[9] = molecular target: Heat shock protein HSP 90-beta (Homo sapiens) (UniProt P08238); assay: Inhibition of HSP90-mediated antiapoptotic activity in human NCI-H187 cells assessed as subG1 accumulation at 2.5 uM after 72 hrs by propidium iodide staining-based flow cytometry; assay type: cell-based; procedure, shortened: as §2
[10] = molecular target: Heat shock protein HSP 90-beta (Homo sapiens) (UniProt P08238); assay: Inhibition of HSP90-mediated antiapoptotic activity in human NCI-H526 cells assessed as induction of caspase-9 cleavage at 10 uM after 24 hrs by Western blot analysis; assay type: cell-based
Procedure, shortened: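 NCI-H526 cells at 60–70% confluence were exposed to drug or DMSO for 24 h. Lysed in 50 mM Tris pH 7.4, 150 mM NaCl, 1% NP-40, with protein measured by BCA. 20–100 µg run on SDS-PAGE and blotted to nitrocellulose. Probed with cleaved-protein antibodies and peroxidase secondary at 1:5,000, with β-actin as loading control.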

[11] = molecular target: Heat shock protein HSP 90-beta (Homo sapiens) (UniProt P08238); assay: Effect on HSP90-mediated Bcl-XL expression in human NCI-H526 cells at 25 uM after 24 hrs by Western blot analysis; assay type: cell-based
Procedure, shortened: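 NCI-H526 cells were exposed for 24 h to drug or DMSO vehicle. Lysates were made in 50 mM Tris pH 7.4, 150 mM NaCl, 1% NP-40 and quantified by BCA. Western blot used 20–100 µg protein per lane, with β-actin as loading control.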

[12] = molecular target: Heat shock protein HSP 90-beta (Homo sapiens) (UniProt P08238); assay: Inhibition of HSP90-mediated antiapoptotic activity in human NCI-H526 cells assessed as reduction in BAD phosphorylation at 10 uM after 24 hrs by Western blot analysis; assay type: cell-based
[13] = molecular target: Heat shock protein HSP 90-beta (Homo sapiens) (UniProt P08238); assay: Inhibition of HSP90-mediated antiapoptotic activity in human NCI-H526 cells assessed as reduction in BAD phosphorylation at 20 uM after 24 hrs by Western blot analysis; assay type: cell-based
[14] = molecular target: Heat shock protein HSP 90-beta (Homo sapiens) (UniProt P08238); assay: Inhibition of HSP90-mediated antiapoptotic activity in human NCI-N417 cells assessed as subG1 accumulation at 15 uM after 72 hrs by propidium iodide staining-based flow cytometry; assay type: cell-based; details: NCI-H417
Procedure, shortened: (§3)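 Asynchronously growing cells were treated with compound, stained with propidium iodide and analysed by flow cytometry. The read-out was the percentage of cells with sub-G1 DNA content.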

[15] = molecular target: Heat shock protein HSP 90-beta (Homo sapiens) (UniProt P08238); assay: Inhibition of HSP90-mediated antiapoptotic activity in human MCF7 cells assessed as induction of cell growth arrest at 100 uM after 24 hrs by propidium iodide staining-based flow cytometry
SK-BR-3 [16] = assay: Inhibition of HSP70-mediated antiapoptotic activity in human SKBR3 cells assessed as induction of PARP cleavage after 24 hrs by Western blot analysis; assay type: cell-based
Procedure, shortened: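 SKBr3 cells were treated for 24 h. Lysates were probed by western blot for caspase-3 and PARP cleavage. Apaf-1 complexes were pulled down with Apaf-1 antibody (with control IgG) and immunoblotted.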

[17] = molecular target: Heat shock protein HSP 90-beta (Homo sapiens) (UniProt P08238); assay: Inhibition of HSP90-mediated antiapoptotic activity in human NCI-N417 cells assessed as subG1 accumulation at 5 uM after 72 hrs by propidium iodide staining-based flow cytometry; assay type: cell-based; details: NCI-H417; procedure, shortened: as §3
[18] = molecular target: Heat shock protein HSP 90-beta (Homo sapiens) (UniProt P08238); assay: Inhibition of HSP90-mediated antiapoptotic activity in human NCI-H526 cells assessed as increase in caspase-3 activity at 10 uM after 72 hrs by fluorescence assay in presence of caspase-9 inhibitor Z-LEHD-FMK; assay type: cell-based
Procedure, shortened: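 NCI-H526 cells pretreated with Z-LEHD-FMK (100 µM), then exposed to 10 µM for 72 h. Caspase-3 activation read by Z-DEVD-R110 fluorescence. Caspase-3 and PARP cleavage read by western blot. n = 3.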

[19] = molecular target: Heat shock protein HSP 90-beta (Homo sapiens) (UniProt P08238); assay: Inhibition of HSP90-mediated antiapoptotic activity in human MCF7 cells assessed as induction of caspase-3 cleavage at 400 uM after 24 hrs by Western blot analysis; assay type: cell-based
[20] = molecular target: Heat shock protein HSP 90-beta (Homo sapiens) (UniProt P08238); assay: Inhibition of HSP90-mediated antiapoptotic activity in human NCI-H526 cells assessed as subG1 accumulation at 15 uM after 72 hrs by propidium iodide staining-based flow cytometry; assay type: cell-based; procedure, shortened: as §2
[21] = molecular target: Heat shock protein HSP 90-beta (Homo sapiens) (UniProt P08238); assay: Inhibition of HSP90-mediated antiapoptotic activity in human SKBR3 cells assessed as induction of cell growth arrest at 100 uM after 24 hrs by propidium iodide staining-based flow cytometry; details: SK-BR-3
[22] = molecular target: Heat shock protein HSP 90-beta (Homo sapiens) (UniProt P08238); assay: Inhibition of HSP90-mediated antiapoptotic activity in human NCI-H526 cells assessed as induction of Akt degradation at 20 uM after 24 hrs by Western blot analysis; assay type: cell-based
SK-BR-3 [23] = assay: Inhibition of HSP70-mediated antiapoptotic activity in human SKBR3 cells assessed as increase in caspase-3 activity after 24 hrs by Western blot analysis; assay type: cell-based
[24] = molecular target: Heat shock protein HSP 90-beta (Homo sapiens) (UniProt P08238); assay: Inhibition of HSP90-mediated antiapoptotic activity in human NCI-N417 cells assessed as subG1 accumulation at 25 uM after 72 hrs by propidium iodide staining-based flow cytometry; assay type: cell-based; details: NCI-H417; procedure, shortened: as §3

Heat shock protein HSP 90-beta (Homo sapiens), sequence (P08238 whole entry): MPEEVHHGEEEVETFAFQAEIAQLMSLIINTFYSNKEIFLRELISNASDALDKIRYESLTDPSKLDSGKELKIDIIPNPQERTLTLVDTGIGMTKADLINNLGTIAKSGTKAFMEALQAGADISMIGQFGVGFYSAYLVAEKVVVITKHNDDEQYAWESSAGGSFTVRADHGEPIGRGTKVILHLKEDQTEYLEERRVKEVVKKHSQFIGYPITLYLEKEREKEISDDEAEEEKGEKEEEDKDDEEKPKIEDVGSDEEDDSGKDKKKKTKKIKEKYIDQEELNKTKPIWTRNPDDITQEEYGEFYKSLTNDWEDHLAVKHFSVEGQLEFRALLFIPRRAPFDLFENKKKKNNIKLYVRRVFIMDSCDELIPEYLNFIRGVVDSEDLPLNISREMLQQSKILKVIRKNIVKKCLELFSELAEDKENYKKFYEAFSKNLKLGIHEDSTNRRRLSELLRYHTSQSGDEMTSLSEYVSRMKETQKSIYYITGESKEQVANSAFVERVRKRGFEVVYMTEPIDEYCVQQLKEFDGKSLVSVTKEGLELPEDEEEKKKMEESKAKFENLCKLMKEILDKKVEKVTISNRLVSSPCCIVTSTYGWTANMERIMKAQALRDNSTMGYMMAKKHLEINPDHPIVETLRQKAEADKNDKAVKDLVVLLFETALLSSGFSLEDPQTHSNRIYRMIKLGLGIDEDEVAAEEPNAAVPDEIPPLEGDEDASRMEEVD

- Activity [1]: inactive
- Activity [2]: inactive
- Activity [3]: inactive
- Activity [4]: inactive
- Activity [5]: inactive
- Activity [6]: inactive
- Activity [7]: inactive
- Activity [8]: inactive
- Activity [9]: inactive
- Activity [10]: inactive
- Activity [11]: inactive
- Activity [12]: inactive
- Activity [13]: inactive
- Activity [14]: inactive
- Activity [15]: Active
- Activity [17]: inactive
- Activity [18]: inactive
- Activity [19]: inactive
- Activity [20]: inactive
- Activity [21]: Active
- Activity [22]: inactive
- Activity [24]: inactive
Compound: O=CN1CC/C(=C/c2ccc3c(c2)OCO3)C1=O
- inhibition (SK-BR-3 [16]): Active
- inhibition (SK-BR-3 [23]): Active
